Each block holds one compound with its values, some of them ahead of it. The source made the active and inactive calls. The calls are words filed in the database; no cut-off is given here.
Key:
[1] = biological target: T1, C-X-C chemokine receptor type 4 (Homo sapiens, UniProt P61073); test: Antagonist activity at CXCR4 receptor in human SupT1 cells assessed as inhibition of SDF-1alpha-induced calcium release at 1 uM preincubated for 2 to 3 mins followed by SDF-1alpha addition by Fluo-4AM dye based fluorescence assay relative to control; type: functional, cell-based
How it was run: (§1)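 SupT1 cells loaded with Fluo-4AM (2 µM) plus probenecid (5 µM) for 30 min at 37°C in HBSS/20 mM HEPES, washed; 1×10⁶ cells/mL exposed to compound 2–3 min, then stimulated with 50 nM SDF-1α; fluorescence read at […]/510em.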

[2] = tested on: C-X-C chemokine receptor type 4 (Homo sapiens), P61073 [V112A]; test: Competitive binding affinity to CXCR4 V112A mutant (unknown origin) expresssed in CHO cells at 200 nM incubated for 30 mins by 12G5 antibody based fluorescence analysis; type: cell-based
How it was run: (§2)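 Mutational mapping in CHO cells expressing wild-type or mutant CXCR4, 5×10^5 cells/well. Cells were incubated with a single 200 nM peptide concentration plus 12G5 anti-CD184 antibody in FACS buffer on ice for 30 min. FITC anti-mouse IgG was then added for 30 min on ice. Fluorescence was read at 485/528 nm and normalized to control, in duplicate across at least three experiments.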

[3] = tested on: C-X-C chemokine receptor type 4 (Homo sapiens), P61073 [Y45A]; test: Competitive binding affinity to CXCR4 Y45A mutant (unknown origin) expressed in CHO cells at 200 nM incubated for 30 mins by 12G5 antibody based fluorescence analysis; type: cell-based
How it was run: (§3)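 Wild-type or mutant CXCR4 cells (5×10⁵/well) incubated with single 200 nM concentration in FACS buffer (0.5% BSA, 0.05% azide in PBS) plus 12G5 anti-CD184 antibody, 30 min on ice; washed, FITC anti-mouse IgG 30 min on ice; fluorescence 485ex/528em; duplicates, ≥3 independent experiments, normalized as percent of control.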

[4] = biological target: T1, C-X-C chemokine receptor type 4; test: Inhibition of N-terminal flag-tagged CXCR4 (unknown origin) internalization expressed in CHO cells incubated for 45 mins and measured after 1 hr by FITC-labeled anti-flag antibody based fluorescence analysis
[5] = tested on: Human immunodeficiency virus 1; test: Antiviral activity against Human immunodeficiency virus 1 NL4-3 infected in human PBMC cells assessed as reduction in intracellular p24 level at 100 nM preincubated with cells 2 hrs followed by viral infection and measured after 24 hrs by ELISA; type: functional
How it was run: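 PBMCs from healthy donors (2.5×10^6 cells/mL) were exposed to compound for 2 h, washed, and infected with HIV-1 NL4-3 at MOI 0.02 for 2 h at 37°C. Cells were washed, resuspended in complete medium and incubated 24 h. Cells were then lysed with protease inhibitor, and intracellular p24 was quantified by ELISA.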

[6] = Stability of compound in water assessed as compound remaining at 1mM at 37 degC after 48 hrs by HPLC analysis relative to control; type: physicochemical; settings: read-out: Stability
[7] = biological target: T1, C-X-C chemokine receptor type 4; test: Antagonist activity at CXCR4 (unknown origin) expressed in CHO cells assessed as reduction in basal phosphorylated AKT expression at 50 uM incubated for 30 mins followed by measured after 5 mins by Western blot analysis; type: cell-based
[8] = biological target: T1, C-X-C chemokine receptor type 4; test: Competitive binding affinity to CXCR4 receptor (unknown origin) expressed in CHO cells incubated for 40 mins by 12G5 antibody based fluorescence analysis; type: cell-based
[9] = tested on: C-X-C chemokine receptor type 4 (Homo sapiens), P61073 [D262N]; test: Binding affinity to CXCR4 D262N mutant (unknown origin) expresssed in CHO cells at 200 nM incubated for 30 mins by 12G5 antibody based fluorescence analysis; type: cell-based; how it was run: as §3
[10] = biological target: T1, C-X-C chemokine receptor type 4; test: Antagonist activity at CXCR4 receptor in human SupT1 cells assessed as inhibition of SDF-1alpha-induced calcium release preincubated for 2 to 3 mins followed by SDF-1alpha addition by Fluo-4AM dye based fluorescence assay; type: functional, cell-based; how it was run: as §1
PBMC = test: Cytotoxicity against HIV1 NL4-3 infected in human PBMC cells assessed as cell viability at 50 uM preincubated with cells for 2 hrs followed by viral infection for 2 hrs and measured after 5 days by CellTiter-Blue assay; type: cell-based; settings: 120 h
How it was run: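 PBMCs were seeded at the anti-HIV assay densities and treated in parallel under the same X4 infection and compound exposure conditions. After 5 days at 37°C, viability was read by CellTiter-Blue fluorescence (560/590 nm). The top concentration tested was 50 μM.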

[11] = tested on: C-X-C chemokine receptor type 4 (Homo sapiens), P61073 [Y116A]; test: Competitive binding affinity at CXCR4 Y116A mutant (unknown origin) expressed in CHO cells at 200 nM incubated for 30 mins by 12G5 antibody based fluorescence analysis; type: cell-based; how it was run: as §3
[12] = Stability of compound in 10% FBS assessed as compound remaining at 1mM after 1 hr by HPLC analysis relative to control; type: ADME, cell-free, Bos taurus, Serum; settings: cattle, read-out: Stability
How it was run: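 Peptide dissolved at 1 mM in culture medium with 10% FBS, incubated at 37°C; samples taken over time and analysed by C18 HPLC, UV 220 nm; remaining peptide from peak intensity relative to original peak.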

[13] = tested on: C-X-C chemokine receptor type 4 (Homo sapiens), P61073 [Q200A]; test: Binding affinity to CXCR4 Q200A mutant (unknown origin) expresssed in CHO cells at 200 nM incubated for 30 mins by 12G5 antibody based fluorescence analysis; type: cell-based; how it was run: as §2
[14] = tested on: Human immunodeficiency virus 1; test: Antiviral activity against Human immunodeficiency virus 1 NL4-3 infected in human PBMC cells assessed as inhibition of extracellular p24 level preincubated with cells for 2 hrs followed by viral infection for 2 hrs and measured after 5 days by ELISA
[15] = biological target: T1, C-X-C chemokine receptor type 4; test: Antagonist activity at CXCR4 (unknown origin) in CHO cells assessed as reduction in SDF-1alpha-induced ERK phosphorylation level at 50 uM incubated for 30 mins followed by SDF1-alpha addition measured after 5 mins by Western blot analysis; type: cell-based
How it was run: (§4)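 CXCR4-expressing CHO cells grown in DMEM with 10% FBS, seeded at 10^6 cells/well for 24 h, then moved to serum-free medium. Cells were pretreated with 50 μM peptide for 30 min, then stimulated with 12.5 nM SDF-1α for 5 min. Lysates were adjusted to 3 mg/mL, run on 12% SDS-PAGE and immunoblotted for phospho-AKT/ERK with ECL detection. Bands were quantified by densitometry as % control.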

[16] = biological target: T1, C-X-C chemokine receptor type 4; test: Antagonist activity at CXCR4 (unknown origin) in CHO cells assessed as reduction in SDF-1alpha-induced Akt phosphorylation level at 50 uM incubated for 30 mins followed by SDF1-alpha addition measured after 5 mins by Western blot analysis; type: cell-based; how it was run: as §4
[17] = tested on: C-X-C chemokine receptor type 4 (Homo sapiens), P61073 [W94A]; test: Competitive binding affinity at CXCR4 W94A mutant (unknown origin) expressed in CHO cells at 200 nM incubated for 30 mins by 12G5 antibody based fluorescence analysis; type: cell-based; how it was run: as §3
[18] = biological target: T1, C-X-C chemokine receptor type 4; test: Competitive binding affinity to CXCR4 in human SupT1 cells incubated for 40 mins by 12G5 antibody based fluorescence analysis; type: cell-based
[19] = tested on: C-X-C chemokine receptor type 4 (Homo sapiens), P61073 [R30A]; test: Binding affinity to CXCR4 R30A mutant (unknown origin) expresssed in CHO cells at 200 nM incubated for 30 mins by 12G5 antibody based fluorescence analysis; type: cell-based; how it was run: as §2
[20] = tested on: C-X-C chemokine receptor type 4 (Homo sapiens), P61073 [W195A]; test: Competitive binding affinity to CXCR4 W195A mutant (unknown origin) expresssed in CHO cells at 200 nM incubated for 30 mins by 12G5 antibody based fluorescence analysis; type: cell-based; how it was run: as §3
[21] = tested on: C-X-C chemokine receptor type 4 (Homo sapiens), P61073 [E288Q]; test: Binding affinity to CXCR4 E288Q mutant (unknown origin) expresssed in CHO cells at 200 nM incubated for 30 mins by 12G5 antibody based fluorescence analysis; type: cell-based; how it was run: as §3
Chain of C-X-C chemokine receptor type 4 (Homo sapiens), P61073 [E288Q] (P61073 whole entry E288Q): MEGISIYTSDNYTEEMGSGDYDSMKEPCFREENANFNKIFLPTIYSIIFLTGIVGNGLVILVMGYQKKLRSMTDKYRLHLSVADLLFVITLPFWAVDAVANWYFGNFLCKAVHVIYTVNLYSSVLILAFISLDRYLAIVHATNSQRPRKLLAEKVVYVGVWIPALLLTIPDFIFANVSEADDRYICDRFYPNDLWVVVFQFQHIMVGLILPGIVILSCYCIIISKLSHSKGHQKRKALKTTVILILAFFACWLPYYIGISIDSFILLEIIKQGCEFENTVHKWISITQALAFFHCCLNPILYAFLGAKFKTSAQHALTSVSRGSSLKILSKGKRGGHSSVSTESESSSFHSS

T1 sequence (P61073 whole entry): as the sequence (P61073 whole entry E288Q) above, with Q288E counted along it
Chain of C-X-C chemokine receptor type 4 (Homo sapiens), P61073 [W195A] (P61073 whole entry W195A): as the sequence (P61073 whole entry E288Q) above, with W195A, Q288E counted along it
Chain of C-X-C chemokine receptor type 4 (Homo sapiens), P61073 [Y116A] (P61073 whole entry Y116A): as the sequence (P61073 whole entry E288Q) above, with Y116A, Q288E counted along it
Chain of C-X-C chemokine receptor type 4 (Homo sapiens), P61073 [R30A] (P61073 whole entry R30A): as the sequence (P61073 whole entry E288Q) above, with R30A, Q288E counted along it
Chain of C-X-C chemokine receptor type 4 (Homo sapiens), P61073 [Q200A] (P61073 whole entry Q200A): as the sequence (P61073 whole entry E288Q) above, with Q200A, Q288E counted along it
Chain of C-X-C chemokine receptor type 4 (Homo sapiens), P61073 [Y45A] (P61073 whole entry Y45A): as the sequence (P61073 whole entry E288Q) above, with Y45A, Q288E counted along it
Chain of C-X-C chemokine receptor type 4 (Homo sapiens), P61073 [W94A] (P61073 whole entry W94A): as the sequence (P61073 whole entry E288Q) above, with W94A, Q288E counted along it
Chain of C-X-C chemokine receptor type 4 (Homo sapiens), P61073 [D262N] (P61073 whole entry D262N): as the sequence (P61073 whole entry E288Q) above, with D262N, Q288E counted along it
Chain of C-X-C chemokine receptor type 4 (Homo sapiens), P61073 [V112A] (P61073 whole entry V112A): as the sequence (P61073 whole entry E288Q) above, with V112A, Q288E counted along it

inhibition [1]: 100%
Activity [2]: inactive
Activity [3]: inactive
Activity [4]: inactive
remaining at 48 h, 1000 µM [6]: 87%
Activity [7]: Active
IC50 [8]: 16 nM
Activity [9]: inactive
inhibition [10]: Dose-dependent effect
Activity [11]: inactive
remaining at 1 h, 1000 µM [12]: 80%
Activity [13]: inactive
IC50 [14]: 93 nM
Activity [15]: Active
Activity [16]: Active
Activity [17]: inactive
IC50 [18]: 14 nM
Activity [19]: Active
Activity [20]: inactive
Activity [21]: inactive
Compound: CC(C)C[C@@H](N)C(=O)NCC(=O)N[C@H](C)C(=O)N[C@H](CO)C(=O)N[C@H](Cc1c[nH]c2ccccc12)C(=O)N[C@H](Cc1cnc[nH]1)C(=O)N[C@H](CCCNC(=N)N)C(=O)N1CCC[C@@H]1C(=O)N[C@H](CC(=O)O)C(=O)N[C@H](CCCCN)C(=O)N[C@H](CCCCN)C(=O)N[C@H](CCCNC(=N)N)C(=O)NCCCCCC(=O)N[C@@H](CCCCN)C(=O)N[C@@H](CCCNC(=N)N)C(=O)N[C@@H](CCCCN)C(=O)N[C@H](C(=O)N[C@@H](CC(N)=O)C(=O)N[C@@H](CC(N)=O)C(=O)N[C@@H](CC(N)=O)C(=O)N1CCC[C@H]1C(=O)N[C@@H](CCCNC(=N)N)C(=O)N[C@H](C(=O)N[C@@H](CS)C(=O)O)[C@@H](C)O)[C@@H](C)O
inhibition at 0.1 µM [5]: 16%
Activity (PBMC): Non-Toxic
inhibition [14]: Dose-dependent effect

Compound: CC(C)C[C@@H](N)C(=O)NCC(=O)N[C@H](C)C(=O)N[C@H](CO)C(=O)N[C@H](Cc1c[nH]c2ccccc12)C(=O)N[C@H](Cc1cnc[nH]1)C(=O)N[C@H](CCCNC(=N)N)C(=O)N1CCC[C@@H]1C(=O)N[C@H](CC(=O)O)C(=O)N[C@H](CCCCN)C(=O)N[C@H](CS)C(=O)N[C@H](CS)C(=O)N[C@H](CC(C)C)C(=O)NCC(=O)N[C@H](Cc1ccc(O)cc1)C(=O)N[C@H](CCC(N)=O)C(=O)N[C@H](CCCCN)C(=O)N[C@H](CCCNC(=N)N)C(=O)N1CCC[C@@H]1C(=O)N[C@H](CC(C)C)C(=O)N1CCC[C@@H]1C(=O)NCCCCCC(=O)N[C@@H](CCCCN)C(=O)N[C@H](CCCCN)C(=O)N[C@H](CCCNC(=N)N)C(=O)N[C@H](Cc1ccccc1)C(=O)N[C@H](Cc1ccccc1)C(=O)N[C@H](CC(=O)O)C(=O)NCC(=O)N[C@H](CC(C)C)C(=O)N[C@H](CC(C)C)C(N)=O
IC50 [18]: 193 nM

Compound: CC[C@H](C)[C@H](NC(=O)[C@H](CC(=O)O)NC(=O)CNC(=O)[C@H](CCCCN)NC(=O)[C@H](CCCNC(=N)N)NC(=O)[C@H](CCCCN)NC(=O)CCCCCNC(=O)[C@@H](CCCNC(=N)N)NC(=O)[C@@H](CCCCN)NC(=O)[C@@H](CCCCN)NC(=O)[C@@H](CC(=O)O)NC(=O)[C@H]1CCCN1C(=O)[C@@H](CCCNC(=N)N)NC(=O)[C@@H](Cc1cnc[nH]1)NC(=O)[C@@H](Cc1c[nH]c2ccccc12)NC(=O)[C@@H](CO)NC(=O)[C@@H](C)NC(=O)CNC(=O)[C@H](N)CC(C)C)C(=O)N[C@@H](CCCNC(=N)N)C(=O)N[C@@H](CCC(N)=O)C(=O)N[C@@H](C)C(=O)N[C@@H](Cc1cnc[nH]1)C(=O)N[C@@H](CS)C(N)=O
inhibition [1]: 100%
Activity [4]: inactive
inhibition [5]: Active
remaining at 48 h, 1000 µM [6]: 95%
inhibition [10]: Dose-dependent effect
